Results reported in ChEMBL document CHEMBL5543129, “Peptide Inhibitor Targeting the Extraterminal Domain in BRD4 Potently Suppresses Breast Cancer Both In Vitro and In Vivo” (J Med Chem, 2024).
Square brackets hold non-standard residues; d marks the D form. Peptide text beside a SMILES is read from it. Hyp = O=C(O)[C@@H]1C[C@@H](O)CN1; Ahx = NCCCCCC(=O)O

Assays:
BT-549 = test: Cytotoxicity against human BT-549 cells incubated for 1 week by CellTiter 96 Aqueous One Solution based assay; format: functional, cell-based; details: BT-549, 168 h
Method in brief: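 Cells grown in RPMI-1640 (T47D, BT549) or DMEM (MDA-MB-231) with 10% FBS, 37 °C, 5% CO2. Seeded 2 × 10^3/well, exposed to a gradient concentration of peptide for 1 week. MTS-type reagent added 20 μL per 100 μL medium, 1 h at 37 °C, absorbance read at 490 nm. EC50 derived from the concentration–response curve.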

[1] = biological target: T1, von Hippel-Lindau disease tumor suppressor/Bifunctional arginine demethylase and lysyl-hydroxylase JMJD6 (Homo sapiens) (UniProt P40337+Q6NYC1); test: Protac activity at VHL/JMJD6 in human MCF7 cells assessed as degradation by measuring fold change in remaining JMJD6 level at 10 uM incubated for 24 hrs by immunoblotting analysis (reference value: […]); format: cell-based
[2] = biological target: T2, von Hippel-Lindau disease tumor suppressor/Bromodomain-containing protein 4 (Homo sapiens) (UniProt O60885+P40337); test: PROTAC activity at VHL/His-tagged BDR4 ET domain (1047 to 1362 residues) (unknown origin) transfected in MCF7 cells assessed as degradation by measuring fold change in remaining BRD4 level at 5 uM incubated for 24 hrs by immunoblotting analysis (reference value: […]); format: cell-based
[3] = biological target: T2, von Hippel-Lindau disease tumor suppressor/Bromodomain-containing protein 4 (Homo sapiens); test: PROTAC activity at VHL/His-tagged BDR4 ET domain (601 to 683 residues) (unknown origin) transfected in MCF7 cells assessed as degradation by measuring fold change in remaining BRD4 level at 10 uM incubated for 12 hrs by immunoblotting analysis (reference value: […]); format: cell-based
[4] = biological target: T2, von Hippel-Lindau disease tumor suppressor/Bromodomain-containing protein 4 (Homo sapiens); test: PROTAC activity at VHL/BDR4 ET domain in human MCF7 cells assessed as degradation by measuring fold change in remaining BRD4 level at 10 uM incubated for 24 hrs in presence of MG132 by immunoblotting analysis (reference value: […]); format: cell-based
[5] = biological target: T2, von Hippel-Lindau disease tumor suppressor/Bromodomain-containing protein 4 (Homo sapiens); test: PROTAC activity at VHL/BDR4 ET domain in human MCF7 cells assessed as degradation by measuring fold change in remaining BRD4 level at 10 uM incubated for 12 hrs by immunoblotting analysis (reference value: […]); format: cell-based
[6] = biological target: T2, von Hippel-Lindau disease tumor suppressor/Bromodomain-containing protein 4 (Homo sapiens); test: PROTAC activity at VHL/His-tagged BDR4 ET domain (471 to 730 residues) (unknown origin) transfected in MCF7 cells assessed as degradation by measuring fold change in remaining BRD4 level at 5 uM incubated for 24 hrs by immunoblotting analysis (reference value: […]); format: cell-based
[7] = biological target: T2, von Hippel-Lindau disease tumor suppressor/Bromodomain-containing protein 4 (Homo sapiens); test: PROTAC activity at VHL/His-tagged BDR4 ET domain (471 to 730 residues) (unknown origin) transfected in MCF7 cells assessed as degradation by measuring fold change in remaining BRD4 level at 20 uM incubated for 24 hrs by immunoblotting analysis (reference value: […]); format: cell-based
[8] = biological target: T1, von Hippel-Lindau disease tumor suppressor/Bifunctional arginine demethylase and lysyl-hydroxylase JMJD6 (Homo sapiens); test: Protac activity at VHL/JMJD6 in human MCF7 cells assessed as degradation by measuring fold change in remaining JMJD6 level at 10 uM incubated for 24 hrs in presence of MG132 by immunoblotting analysis (reference value: […]); format: cell-based
[9] = biological target: T2, von Hippel-Lindau disease tumor suppressor/Bromodomain-containing protein 4 (Homo sapiens); test: PROTAC activity at VHL/BDR4 ET domain in human MCF7 cells assessed as degradation by measuring fold change in remaining BRD4 level at 10 uM incubated for 6 hrs by immunoblotting analysis (reference value: […]); format: cell-based
[10] = biological target: T1, von Hippel-Lindau disease tumor suppressor/Bifunctional arginine demethylase and lysyl-hydroxylase JMJD6 (Homo sapiens); test: Protac activity at VHL/JMJD6 in human MCF7 cells assessed as degradation by measuring fold change in remaining JMJD6 level at 10 uM incubated for 12 hrs by immunoblotting analysis (reference value: […]); format: cell-based
[11] = biological target: T2, von Hippel-Lindau disease tumor suppressor/Bromodomain-containing protein 4 (Homo sapiens); test: PROTAC activity at VHL/His-tagged BDR4 ET domain (1 to 470 residues) (unknown origin) transfected in MCF7 cells assessed as degradation by measuring fold change in remaining BRD4 level at 20 uM incubated for 24 hrs by immunoblotting analysis (reference value: […]); format: cell-based
[12] = biological target: T2, von Hippel-Lindau disease tumor suppressor/Bromodomain-containing protein 4 (Homo sapiens); test: PROTAC activity at VHL/His-tagged BDR4 […] (unknown origin) transfected in MCF7 cells assessed as degradation by measuring fold change in remaining BRD4 level at 10 uM incubated for 12 hrs by immunoblotting analysis (reference value: […]); format: cell-based
[13] = biological target: T1, von Hippel-Lindau disease tumor suppressor/Bifunctional arginine demethylase and lysyl-hydroxylase JMJD6 (Homo sapiens); test: Protac activity at VHL/JMJD6 in human MCF7 cells assessed as degradation by measuring fold change in remaining JMJD6 level at 5 uM incubated for 24 hrs by immunoblotting analysis (reference value: […]); format: cell-based

Row | Molecule | EC50 (BT-549) [µM] | fold change (FC) [1] | fold change (FC) [2] | fold change (FC) [3] | fold change (FC) [4] | fold change (FC) [5] | fold change (FC) [6] | fold change (FC) [7] | fold change (FC) [8] | fold change (FC) [9] | fold change (FC) [10] | fold change (FC) [11] | fold change (FC) [12] | fold change (FC) [13]
1 | H-YGRKKRRQRRRRNQKFKCGE-OH | 32.3 | – | – | – | – | – | – | – | – | – | – | – | – | –
2 | CC[C@H](C)[C@H](NC(=O)[C@H](Cc1ccc(O)cc1)NC(=O)[C@@H]1C[C@@H](O)CN1C(=O)[C@H](C)NC(=O)[C@@H](NC(=O)CCCCCNC(=O)[C@H](CCC(=O)O)NC(=O)CNC(=O)[C@H](CS)NC(=O)[C@H](CCCCN)NC(=O)[C@H](Cc1ccccc1)NC(=O)[C@H](CCCCN)NC(=O)[C@H](CCC(N)=O)NC(=O)[C@H](CC(N)=O)NC(=O)[C@H](CCCNC(=N)N)NC(=O)[C@H](CCCNC(=N)N)NC(=O)[C@H](CCCNC(=N)N)NC(=O)[C@H](CCCNC(=N)N)NC(=O)[C@H](CCC(N)=O)NC(=O)[C@H](CCCNC(=N)N)NC(=O)[C@H](CCCNC(=N)N)NC(=O)[C@H](CCCCN)NC(=O)[C@H](CCCCN)NC(=O)[C@H](CCCNC(=N)N)NC(=O)CNC(=O)[C@@H](N)Cc1ccc(O)cc1)[C@@H](C)CC)C(=O)O (H-YGRKKRRQRRRRNQKFKCGE[Ahx]IA[Hyp]YI-OH) | – | 0.59 | 1.09 | 0.78 | 0.96 | 0.55 | 0.8 | 0.6 | 0.88 | 0.72 | 0.85 | 1.06 | 0.99 | 0.77
